# Most compounds without a hit are left out; they make up all but 3.5% or so of the library.
# RGS4 inh = inhibitors of human RGS4. 310,000 tested, 0.45% active. HEK293 M3R/RGS4 inducible, Fluo-4 calcium flux; stronger effect = higher value; triggered by carbachol at its EC20. AID 463165. B-score at 10 µM;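 active = B-score, a plate-corrected calcium signal, over three deviations above library mean, with baseline fluorescence within five deviations of library mean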;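 also: RGS4 expression induced by doxycycline in cells with stable M3 receptor; B-score is computed from the integrated fluorescence ratio over baseline after carbachol; higher B-score means a larger calcium signal and so more RGS4 inhibition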
# Target sequence (P49798 whole entry, looked up): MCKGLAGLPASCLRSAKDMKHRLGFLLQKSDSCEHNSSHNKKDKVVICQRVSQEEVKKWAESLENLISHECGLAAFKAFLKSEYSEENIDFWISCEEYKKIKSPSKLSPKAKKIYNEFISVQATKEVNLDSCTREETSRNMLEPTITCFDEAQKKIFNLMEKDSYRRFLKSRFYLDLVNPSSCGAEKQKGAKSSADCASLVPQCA
# MrgX1 agonist = activates human MrgX1 receptor signaling. Q96LB2. MrgX1-HEK293 cells, Fluo-4 calcium fluorescence, agonist mode; stronger effect = higher value. B-score at 10 µM. 310,000 tested, 0.44% active;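 active = calcium response B-score plate-corrected fluorescence ratio at least 3 library SD, with starting fluorescence B-score inside 5 SD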
# Target sequence (Q96LB2 whole entry, looked up): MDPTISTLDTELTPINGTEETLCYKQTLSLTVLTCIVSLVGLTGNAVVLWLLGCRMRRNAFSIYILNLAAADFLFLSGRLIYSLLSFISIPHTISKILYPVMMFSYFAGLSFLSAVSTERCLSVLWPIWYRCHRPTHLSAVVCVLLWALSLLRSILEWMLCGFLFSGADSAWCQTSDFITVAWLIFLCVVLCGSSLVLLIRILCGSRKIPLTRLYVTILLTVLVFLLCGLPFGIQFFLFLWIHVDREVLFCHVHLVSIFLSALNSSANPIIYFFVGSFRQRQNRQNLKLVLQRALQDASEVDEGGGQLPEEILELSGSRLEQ
#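 times = overnight plating, then 30 min 37 °C plus 30 min room-temperature dye loading | assay system = stable human MrgX1 HEK293 cell line | input = fifteen thousand cells per well | signal = kinetic calcium dye fluorescence, Fluo-4 NW | dosing = compound delivered in addition one of three | read-out = B-scored fluorescence response ratio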
# MrgX1 antag = human MrgX1 receptor antagonism, primary screen; MRGX1-HEK293 calcium flux, Fluo-4, BAM8-22 antagonism; stronger effect = lower value; B-score at 10 µM; 310,000 tested, 1.3% active;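 active = calcium-response B-score plate-corrected more than 3 library SD below zero, starting fluorescence within 5 deviations, no agonist response on first addition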;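 also: peak minus trough fluorescence over baseline after final BAM8-22 challenge near maximal dose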
# MrgX1 allo act = human MrgX1 positive allosteric modulation, primary screen; 310,000 tested, 0.63% active; Q96LB2; MrgX1-HEK293, Fluo-4 calcium flux, FDSS; stronger effect = higher value; B-score at 10 µM;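 active = plate-corrected calcium response at least 3 library SD above typical, normal starting fluorescence, not activating the receptor alone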;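 also: compound read alongside a low EC10 to EC30 dose of BAM8-22 agonist; peak minus trough fluorescence over baseline measured at the second addition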
# RGS4 act = potentiators or activators of RGS4; HEK293 M3R/inducible RGS4, carbachol calcium flux Fluo4; stronger effect = lower value; B-score at 10 µM; 310,000 tested, 0.92% active; AID 463111;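 active = B-score of the integrated calcium signal more than 4 SD below the library mean, with starting fluorescence not abnormally high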;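 also: negative B-score means reduced calcium response which marks RGS4 activation or potentiation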
#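 Material: M3R-expressing HEK293 line, RGS4 induced by doxycycline | Schedule: Overnight RGS4 induction, 30 min dye load 37 °C, 20 min compound RT | Measured by: Fluo4 fluorescence kinetic imaging of calcium | Read-out: Integrated calcium ratio converted to B score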
# RGS4 block valid = RGS4 inhibitor validation; 1,700 tested, 65% active; HEK293 M3R/RGS4, carbachol calcium Fluo-4 fluorescence; carbachol added at its EC20; 0 = buffer wells, 100 = carbachol control; calcium response, % at 10 µM; shares compounds with RGS4 inh;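 active = duplicate-averaged calcium response above the buffer-only control mean plus 5 SD of those controls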;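 also: integrated fluorescence ratio F max minus min over baseline F0; higher response in RGS4-induced cells means RGS4 inhibition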
# RGS4 uninduced = counter-screen for RGS4 inhibitors: effect in non-induced cells | activity (percent), % at 10 µM | 1,900 tested, 20% active | shares compounds with RGS4 inh | HEK293 M3R non-induced, carbachol calcium Fluo-4; submaximal (EC20) carbachol stimulus; buffer wells 0%, carbachol control wells 100%; call rule not given here;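 also: RGS4 induction absent so cells express M3R without RGS4; higher means more calcium signal and flags a non-specific hit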
# M3R basal Ca ctr = second counter-screen for RGS4 inhibitors: non-induced cells without carbachol; shares compounds with RGS4 inh; HEK293 M3R/RGS4 non-induced, Fluo-4 calcium, no carbachol; normalised: buffer wells 0%, carbachol wells 100%; calcium response (agonist-mode artifact), % at 10 µM; 1,900 tested, 22% active; AID 493001;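 active = duplicate-averaged calcium rise in uninduced cells above buffer wells' mean plus 5 SD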
# The depositor's hits bear a star; i = inactive; x = not tested or not shown.
SMILES,RGS4 inh,MrgX1 agonist,MrgX1 antag,MrgX1 allo act,RGS4 act,RGS4 block valid,RGS4 uninduced,M3R basal Ca ctr
O=c1[nH]c(=O)n(Cc2ccco2)c2c1C(C(F)(F)F)(C(F)(F)F)N=C(c1ccc(F)cc1)N2,i,i,i,i,i,i,i,i
O=C(CSc1nnc(SCc2ccccc2Cl)s1)N/N=C/c1c[nH]c2ccccc12,6.79*,i,i,i,i,14.5%*,i,i
O=C(NCc1cccnc1)/C(=C/c1ccccc1)NC(=O)c1ccccc1,5.15*,i,i,i,i,i,i,i
NC(=O)CC(NC(=O)Cc1ccc(Br)cc1)c1ccc(NC2CCC2)c([N+](=O)[O-])c1 (stereo not drawn),i,i,i,i,i,x,i,i
COc1ccc(-c2csc(Nc3ccccn3)n2)cc1OC,i,i,i,i,i,x,x,x
CC1(C)CC(NC(=O)c2coc(=O)c(Br)c2)CC(C)(C)N1,4.66*,i,i,i,i,17.0%*,i,i
CCn1cc([N+](=O)[O-])c(C(=O)N2N=C(c3ccc(Cl)c(Cl)c3)CC2c2ccccc2O)n1 (stereo not drawn),6.39*,i,i,i,i,21.5%*,i,i
CC[C@@H]1[C@H]2CCCC(=O)N3CC[C@@H](C[C@@H]1OC(=O)Nc1ccccc1)[C@@H]23,i,i,i,i,i,x,x,x
Cc1cc(C)c(C(=O)COC(=O)Cn2c(C)csc2=O)cc1C,i,i,i,i,i,x,x,x
Cn1c(SCC(=O)Nc2ccc3c(c2)oc2ccccc23)nnc1-c1ccccc1,5.13*,i,i,i,i,7.5%*,i,i
C[C@]12C(=O)N(c3ccc(Cl)cc3)C(=O)N1[C@@H]1c3ccccc3OC[C@@H]1[C@H]2c1ccccc1,i,i,i,i,i,i,i,i
CCCC(=O)N(C1CC(C)C(C#N)(C#N)C1(C#N)C#N)N(C)C (stereo not drawn),7.68*,i,i,i,i,29.5%*,i,22.5%*
COc1ccccc1OCCC(=O)OCC(=O)Nc1ccc(Br)cc1F,i,i,i,i,i,x,x,x
O=C(O)c1ccc(Nc2ncc([N+](=O)[O-])cc2[N+](=O)[O-])cc1,i,i,i,i,i,x,x,x
CCOC(=O)/C(=C\c1cn(C)c2ccccc12)[N+](=O)[O-],5.8*,i,-4.6*,i,i,34.0%*,i,20.0%*
O=C1NC(c2ccccc2)=C(c2nc3ccccc3s2)C(c2ccc(O)cc2)N1 (stereo not drawn),8.59*,i,i,i,i,8.5%*,i,8.0%*
O=C(N/N=C/c1cc2cc3c(cc2nc1Cl)OCCO3)c1ccccc1O,i,i,i,i,i,x,x,x
c1ccc(-c2csc(Nc3ccccn3)n2)cc1,i,i,i,i,i,i,i,i
O=C1CCC(C(=O)Nc2cccc(S(=O)(=O)N3CCOCC3)c2)N1 (stereo not drawn),i,i,i,i,i,x,x,x
CN1CCN(C(=S)NC(=O)c2ccc(Br)cc2)CC1,i,i,i,i,i,x,x,x
COc1ccc(C2=Nn3c(nnc3-c3cccnc3)SC2)cc1OC,i,i,i,i,i,i,i,i
CC(=O)N(C)Cc1ccc(C(=O)CCl)cc1,11.4*,i,i,i,i,22.5%*,i,21.0%*
C[C@]12C(=O)N(c3ccc(Cl)cc3)C(=O)N1[C@H]1c3ccccc3OC[C@@H]1[C@H]2c1ccccc1,i,i,i,i,i,i,i,i
COc1cc(C=C(C(C)=O)C(C)=O)ccc1O,5.41*,i,i,i,i,6.0%*,i,i
COc1cc(/C=N/NC(=O)c2cc(-c3c(C)nn(-c4ccccc4)c3C)n[nH]2)ccc1O,i,i,i,i,i,x,x,x
SMILES,RGS4 inh,MrgX1 agonist,MrgX1 antag,MrgX1 allo act,RGS4 act,RGS4 block valid,RGS4 uninduced,M3R basal Ca ctr
COc1cccc(CCc2nnc(CCC(=O)NC(C)c3c(C)nn(C)c3C)o2)c1 (stereo not drawn),i,i,i,i,i,x,x,x
CCOCCCNC(=O)CN1C(=O)COc2ccc(S(=O)(=O)N3CCOCC3)cc21,27.5*,i,i,i,i,6.5%*,i,i
O=c1[nH]c(NCCO)nc2c1C1(CCCCC1)Cc1ccccc1-2,x,i,i,i,x,x,x,x
O=C(NNC(=O)c1ccc(SCC2CCCO2)c([N+](=O)[O-])c1)c1ccc(Cl)c([N+](=O)[O-])c1 (stereo not drawn),i,i,i,i,i,x,x,x
O=C(NCc1ccco1)Nc1ccc2nsnc2c1,6.45*,i,i,i,i,i,i,i
CCCN(C(=O)Cc1c(C(=O)O)n(C)c2ccccc12)c1cccc(C)c1,6.23*,i,i,i,i,12.5%*,67.5%*,11.5%*
CC(C)(C)c1cc(N2CCOCC2)n2ncc(-c3ccc(Cl)cc3)c2n1,11.5*,i,i,i,i,27.0%*,47.0%*,i
CN(Cc1cnccn1)Cc1nc(Cc2ccccc2Cl)no1,i,i,i,i,i,x,x,x
O=C1N/C(=C/c2cccn2-c2ccccc2)C(=O)N1Cc1ccc(F)cc1,i,i,i,i,i,x,x,x
O=C(N/N=C/c1ccc(F)cc1)c1cc(-c2ccco2)nc2ccccc12,i,i,i,i,i,x,x,x
COc1cccc(NC(=O)NC2CCCCCCC2)c1,18.4*,i,i,i,i,i,i,i
Cn1c(CCNC(=O)c2ccccc2)nc2cc(NC(=O)c3ccco3)ccc21,i,i,i,i,i,i,i,i
COc1ccc(CNC(=O)CN(C)Cc2ccc(C(C)(C)C)cc2)cc1,i,i,i,i,i,x,x,x
